Measured values: ChEMBL document CHEMBL4190396, “Discovery of Novel Small-Molecule Inhibitors of NF-κB Signaling with Antiinflammatory and Anticancer Properties” (J Med Chem, 2018)
Calls of active or inactive are those of the source. No cut-off for these calls is given here.

What was measured:
[1] = molecular target: Toll-like receptor 1/2 (Homo sapiens) (UniProt O60603+Q15399); assay: Antagonist activity at human TLR1/2 expressed in HEK293 cells assessed as decrease in Pam3CSK4-induced NF-kappaB activation-mediated SEAP production at 10^-9 to 10^-5 M after 24 hrs by Quanti-blue-based assay; type: cell-based
Method in brief: (§1)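 HEK293 cells stably carrying a human TLR plus an NF-κB-driven SEAP reporter, seeded 5×10^4/well for 24 h at 37 °C, then stimulated: Pam3CSK4 100 µg/mL (TLR1/2), Pam2CSK4 100 µg/mL, poly I:C 5 µg/mL (TLR3), LPS 20 ng/mL (TLR4), flagellin 100 ng/mL (TLR5), R848 1 µg/mL (TLR7, TLR8), CpG-ODN2006 1 µg/mL (TLR9). After 24 h with compound, supernatant mixed with QUANTI-Blue, 1 h 37 °C, OD 620 nm.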

[2] = molecular target: Toll-like receptor 5 (Homo sapiens) (UniProt O60602); assay: Antagonist activity at human TLR5 expressed in HEK293 cells assessed as decrease in flagellin-induced NF-kappaB activation-mediated SEAP production at 10^-9 to 10^-5 M after 24 hrs by Quanti-blue-based assay; type: cell-based; method in brief: as §1
Chain of Toll-like receptor 5 (Homo sapiens) (O60602 whole entry): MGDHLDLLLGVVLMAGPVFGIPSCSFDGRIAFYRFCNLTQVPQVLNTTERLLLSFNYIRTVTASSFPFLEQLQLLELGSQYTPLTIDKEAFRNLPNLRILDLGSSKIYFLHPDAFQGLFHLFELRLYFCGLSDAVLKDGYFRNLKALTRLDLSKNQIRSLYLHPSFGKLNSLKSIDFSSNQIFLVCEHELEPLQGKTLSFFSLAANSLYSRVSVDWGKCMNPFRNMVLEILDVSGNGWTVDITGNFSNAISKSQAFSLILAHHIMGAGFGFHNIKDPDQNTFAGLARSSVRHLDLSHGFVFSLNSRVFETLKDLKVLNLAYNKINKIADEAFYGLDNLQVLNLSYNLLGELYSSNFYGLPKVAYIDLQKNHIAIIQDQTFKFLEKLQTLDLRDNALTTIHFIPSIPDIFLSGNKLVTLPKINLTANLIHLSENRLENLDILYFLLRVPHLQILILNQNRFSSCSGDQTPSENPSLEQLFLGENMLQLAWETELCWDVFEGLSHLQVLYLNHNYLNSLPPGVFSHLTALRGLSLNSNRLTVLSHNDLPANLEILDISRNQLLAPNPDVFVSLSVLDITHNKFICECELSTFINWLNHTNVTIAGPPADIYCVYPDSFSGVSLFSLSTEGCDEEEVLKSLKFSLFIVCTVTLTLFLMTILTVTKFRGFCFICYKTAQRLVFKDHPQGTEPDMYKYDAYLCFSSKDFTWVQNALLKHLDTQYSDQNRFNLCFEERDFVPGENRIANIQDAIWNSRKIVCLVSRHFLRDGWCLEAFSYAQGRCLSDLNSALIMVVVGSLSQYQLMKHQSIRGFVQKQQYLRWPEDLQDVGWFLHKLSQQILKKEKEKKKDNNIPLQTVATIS

HeLa [3] = assay: Induction of apoptosis in human HeLa cells after 24 hrs by Annexin-V FITC/propidium iodide staining based flow cytometry; type: functional, cell-based
Method in brief: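 HeLa cells, 3×10^5/well, attached 24 h, then DMSO or 5, 10, 20 µM for 24 h; harvested with EDTA-free 0.25% trypsin, Annexin V-FITC/PI double stained, flow cytometry; early plus late apoptotic fractions counted; three independent experiments.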

TLR2/TLR6 (Homo sapiens) = TLR2/TLR6 (Homo sapiens) (UniProt O60603+Q9Y2C9); assay: Antagonist activity at human TLR2/6 expressed in HEK293 cells assessed as decrease in Pam2CSK4-induced NF-kappaB activation-mediated SEAP production at 10^-9 to 10^-5 M after 24 hrs by Quanti-blue-based assay; type: cell-based; method in brief: as §1
[4] = molecular target: Toll-like receptor 8 (Homo sapiens) (UniProt Q9NR97); assay: Antagonist activity at human TLR8 expressed in HEK293 cells assessed as decrease in R848-induced NF-kappaB activation-mediated SEAP production at 10^-9 to 10^-5 M after 24 hrs by Quanti-blue-based assay; type: cell-based; method in brief: as §1
Chain of Toll-like receptor 8 (Homo sapiens) (Q9NR97 whole entry): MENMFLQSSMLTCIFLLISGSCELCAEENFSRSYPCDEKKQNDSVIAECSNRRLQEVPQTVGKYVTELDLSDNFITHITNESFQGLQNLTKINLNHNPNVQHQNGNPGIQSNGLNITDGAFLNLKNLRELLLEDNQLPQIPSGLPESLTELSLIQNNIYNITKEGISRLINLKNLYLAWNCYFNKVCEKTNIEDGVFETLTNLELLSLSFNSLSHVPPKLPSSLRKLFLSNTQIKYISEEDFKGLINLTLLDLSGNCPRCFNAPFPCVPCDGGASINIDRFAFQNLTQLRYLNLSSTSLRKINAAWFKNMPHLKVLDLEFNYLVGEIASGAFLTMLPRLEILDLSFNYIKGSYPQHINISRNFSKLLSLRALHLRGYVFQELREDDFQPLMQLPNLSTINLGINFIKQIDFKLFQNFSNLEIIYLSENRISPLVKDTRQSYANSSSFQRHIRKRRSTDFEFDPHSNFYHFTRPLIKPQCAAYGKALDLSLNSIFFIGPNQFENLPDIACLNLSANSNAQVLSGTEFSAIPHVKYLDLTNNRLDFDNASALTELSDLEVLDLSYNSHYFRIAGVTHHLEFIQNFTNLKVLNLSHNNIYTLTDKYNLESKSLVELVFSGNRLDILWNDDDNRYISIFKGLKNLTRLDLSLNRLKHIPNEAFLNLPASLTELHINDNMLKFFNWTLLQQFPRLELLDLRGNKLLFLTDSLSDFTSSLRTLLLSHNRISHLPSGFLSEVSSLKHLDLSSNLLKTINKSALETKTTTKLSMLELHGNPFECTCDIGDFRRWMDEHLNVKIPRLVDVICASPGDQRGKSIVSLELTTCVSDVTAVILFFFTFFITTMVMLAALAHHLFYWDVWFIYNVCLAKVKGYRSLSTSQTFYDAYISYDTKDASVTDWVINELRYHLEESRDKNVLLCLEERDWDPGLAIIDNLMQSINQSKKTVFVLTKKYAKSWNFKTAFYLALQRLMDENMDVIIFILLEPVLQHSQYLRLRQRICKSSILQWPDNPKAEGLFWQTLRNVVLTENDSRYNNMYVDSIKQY

[5] = molecular target: T1, Toll-like receptor 7 (Homo sapiens) (UniProt Q9NYK1); assay: Antagonist activity at human TLR7 expressed in HEK293 cells assessed as decrease in R848-induced NF-kappaB activation-mediated SEAP production at 10^-9 to 10^-5 M after 24 hrs by Quanti-blue-based assay; type: cell-based; method in brief: as §1
T1 sequence (whole entry): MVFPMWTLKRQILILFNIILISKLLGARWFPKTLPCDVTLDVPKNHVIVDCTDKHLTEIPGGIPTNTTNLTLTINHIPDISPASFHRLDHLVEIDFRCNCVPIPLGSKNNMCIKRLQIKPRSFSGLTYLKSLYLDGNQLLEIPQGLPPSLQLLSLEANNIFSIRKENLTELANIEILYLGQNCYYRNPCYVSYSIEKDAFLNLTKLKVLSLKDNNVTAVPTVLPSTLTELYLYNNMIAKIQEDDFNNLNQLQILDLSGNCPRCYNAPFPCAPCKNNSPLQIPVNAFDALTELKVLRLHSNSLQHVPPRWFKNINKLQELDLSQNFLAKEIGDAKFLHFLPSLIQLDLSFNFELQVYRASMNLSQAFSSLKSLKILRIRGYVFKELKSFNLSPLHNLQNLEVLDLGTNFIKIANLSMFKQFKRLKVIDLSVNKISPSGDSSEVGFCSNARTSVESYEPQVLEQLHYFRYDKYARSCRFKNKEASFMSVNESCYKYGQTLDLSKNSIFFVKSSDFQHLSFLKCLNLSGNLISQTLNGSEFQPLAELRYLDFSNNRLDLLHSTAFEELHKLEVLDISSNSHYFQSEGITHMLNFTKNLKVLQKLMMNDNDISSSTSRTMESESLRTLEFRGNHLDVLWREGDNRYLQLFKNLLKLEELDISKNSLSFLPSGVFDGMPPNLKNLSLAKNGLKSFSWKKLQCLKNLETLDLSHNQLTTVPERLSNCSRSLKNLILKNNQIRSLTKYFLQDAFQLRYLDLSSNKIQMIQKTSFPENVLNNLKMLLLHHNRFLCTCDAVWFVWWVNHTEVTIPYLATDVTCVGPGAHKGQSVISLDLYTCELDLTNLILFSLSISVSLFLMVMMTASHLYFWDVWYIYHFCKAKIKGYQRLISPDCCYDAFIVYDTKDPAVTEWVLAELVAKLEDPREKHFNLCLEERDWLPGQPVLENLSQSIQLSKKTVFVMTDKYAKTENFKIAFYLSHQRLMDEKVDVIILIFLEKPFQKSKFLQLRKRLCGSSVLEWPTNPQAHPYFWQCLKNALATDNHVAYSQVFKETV

[6] = molecular target: Interleukin-1 receptor type 1 (Homo sapiens, UniProt P14778); assay: Inhibition of IL1R in TLR null HEK-blue cells assessed as decrease in IL-1beta-stimulated NF-kappaB activation-mediated SEAP production after 24 hrs by Quanti-blue-based assay; type: cell-based
Chain of Interleukin-1 receptor type 1 (P14778 whole entry): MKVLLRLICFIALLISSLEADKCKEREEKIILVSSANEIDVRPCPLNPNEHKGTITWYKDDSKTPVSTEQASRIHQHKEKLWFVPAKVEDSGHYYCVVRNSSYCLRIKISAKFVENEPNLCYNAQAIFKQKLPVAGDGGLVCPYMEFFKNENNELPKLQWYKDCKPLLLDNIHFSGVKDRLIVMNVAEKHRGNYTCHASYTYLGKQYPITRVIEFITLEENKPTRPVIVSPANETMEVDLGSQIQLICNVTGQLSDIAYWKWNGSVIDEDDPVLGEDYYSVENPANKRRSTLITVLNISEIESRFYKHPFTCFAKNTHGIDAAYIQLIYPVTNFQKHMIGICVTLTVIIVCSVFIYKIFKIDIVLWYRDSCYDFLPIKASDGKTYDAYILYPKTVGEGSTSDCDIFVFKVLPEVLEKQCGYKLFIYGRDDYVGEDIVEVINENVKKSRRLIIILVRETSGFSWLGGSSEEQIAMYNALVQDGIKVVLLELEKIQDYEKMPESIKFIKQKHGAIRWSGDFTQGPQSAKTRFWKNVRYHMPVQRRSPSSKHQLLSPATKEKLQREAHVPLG

[7] = molecular target: Protein kinase C (PKC) (Homo sapiens) (UniProt O94806+P41743+P17252+P05129+Q05655+P05771+Q05513+Q02156+P24723+Q15139+Q04759); assay: (§2) Inhibition of PKC in HEK-blue cells expressing human TLR7 assessed as inhibition of PMA-induced NF-kappaB activation-mediated SEAP production after 24 hrs by Quanti-blue-based assay; type: cell-based
Protein kinase C (PKC) = assay: as §2; type: cell-based
[8] = molecular target: Proto-oncogene tyrosine-protein kinase Src (Homo sapiens) (UniProt P12931); assay: Inhibition of wild-type human partial length SRC (L240 to L536 residues) expressed in bacterial expression system assessed as residual activity at 10 uM by Kinomescan method relative to control
Chain of Proto-oncogene tyrosine-protein kinase Src (Homo sapiens) (P12931 2-536 limits assumed): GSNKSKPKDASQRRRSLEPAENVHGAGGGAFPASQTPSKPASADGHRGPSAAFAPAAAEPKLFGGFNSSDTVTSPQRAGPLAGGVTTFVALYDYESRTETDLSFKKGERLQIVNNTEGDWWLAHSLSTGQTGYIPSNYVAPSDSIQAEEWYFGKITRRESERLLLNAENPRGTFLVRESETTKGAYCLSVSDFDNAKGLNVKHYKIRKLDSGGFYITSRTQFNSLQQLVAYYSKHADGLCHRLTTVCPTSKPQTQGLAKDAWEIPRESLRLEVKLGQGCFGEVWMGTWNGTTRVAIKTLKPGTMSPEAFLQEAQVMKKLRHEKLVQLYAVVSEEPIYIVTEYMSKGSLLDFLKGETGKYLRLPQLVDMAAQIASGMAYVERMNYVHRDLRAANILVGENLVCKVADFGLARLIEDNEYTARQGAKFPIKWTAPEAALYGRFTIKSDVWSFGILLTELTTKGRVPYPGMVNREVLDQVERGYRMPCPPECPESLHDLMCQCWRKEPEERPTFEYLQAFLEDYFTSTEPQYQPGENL

[9] = molecular target: Tyrosine-protein kinase SYK (Homo sapiens) (UniProt P43405); assay: Inhibition of wild-type human partial length SYK (D354 to N635 residues) expressed in bacterial expression system assessed as residual activity at 10 uM by Kinomescan method
HeLa [10] = assay: Cell cycle arrest in human HeLa cells assessed as accumulation at G0/G1 phase at 10 uM after 24 hrs by propidium iodide staining based flow cytometry (reference value: 49.4%); type: functional
Method in brief: (§3)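 HeLa cells, 3×10^5/well, attached overnight, switched to serum-free medium for synchronisation, then DMSO or 5, 10, 20 µM for 24 h; cells fixed, PI-stained, G0/G1, S and G2/M fractions by flow cytometry; n = 3, mean ± SD.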

HeLa [11] = assay: Cell cycle arrest in human HeLa cells assessed as accumulation at G0/G1 phase at 20 uM after 24 hrs by propidium iodide staining based flow cytometry (reference value: 49.4%); type: functional; method in brief: as §3
HeLa [12] = assay: Cell cycle arrest in human HeLa cells assessed as accumulation at G2/M phase at 10 uM after 24 hrs by propidium iodide staining based flow cytometry (reference value: 15.7%); type: functional; method in brief: as §3
HeLa [13] = assay: Cell cycle arrest in human HeLa cells assessed as accumulation at G0/G1 phase after 24 hrs by propidium iodide staining based flow cytometry; type: functional; method in brief: as §3

inhibition [1]: Active
inhibition [2]: Active
inhibition (TLR2/TLR6 (Homo sapiens)): Active
inhibition [4]: Active
inhibition [5]: Active
IC50 [6]: 0.72 µM
inhibition [7]: Dose-dependent effect
IC50 (Protein kinase C (PKC)): 0.59 µM
Activity [8]: 75%
inhibition [9]: inactive
Structure (SMILES): O=C(NNC(=O)c1csc(-c2ccc(Cl)cc2Cl)n1)c1ccccn1
Activity (HeLa [3]): Dose-dependent effect
Activity (HeLa [10]): 54.7%
Activity (HeLa [11]): 67%
Activity (HeLa [12]): 3.6%
Activity (HeLa [13]): Dose-dependent effect
